Results pooled from the literature.
Protocols differ between the studies behind these lines.
SPHK1: Sphingosine kinase 1 (SPHK1, Homo sapiens, UniProt Q9NYA1)
ADORA2A: Adenosine receptor A2a (ADORA2A, Homo sapiens, UniProt P29274)
PDE5A: cGMP-specific 3',5'-cyclic phosphodiesterase (PDE5A, Homo sapiens, UniProt O76074)
EHMT1: Histone-lysine N-methyltransferase EHMT1 (EHMT1, Homo sapiens, UniProt Q9H9B1)
OPRK1: Kappa-type opioid receptor (OPRK1, Homo sapiens, UniProt P41145)
SIGMAR1: Sigma non-opioid intracellular receptor 1 (SIGMAR1, Homo sapiens, UniProt Q99720)
CNR1: Cannabinoid receptor 1 (CNR1, Homo sapiens, UniProt P21554)
PARP1: Poly [ADP-ribose] polymerase 1 (PARP1, Homo sapiens, UniProt P09874)
PIK3C2B: Phosphatidylinositol 4-phosphate 3-kinase C2 domain-containing subunit beta (PIK3C2B, Homo sapiens, UniProt O00750)

The inhibition of `[H]/N=C(\N)N1CCC[C@H]1c1nc(-c2ccc(OCC=Cc3cccc(Br)c3)c(C(F)(F)F)c2)no1` is reported as 12% (SPHK1; enzyme activity, inhibitor, radiometric; 1 µM).
The inhibition of `COCCOc1ccc(N2CCN(Cc3ccc4oc(-c5ccco5)nc4c3)CC2)cc1` is reported as 14% (ADORA2A; ligand displacement, radioligand; 10 µM, cell membranes).
The inhibition of `CC(C)(C)N1C(=O)[C@@H]2Cc3c([nH]c4ccccc34)[C@@H](c3ccc(Br)s3)N2C1=O` is reported as 90% (PDE5A; enzyme activity, inhibitor, FP; 10 µM).
With `O=c1c(O)cccc2cc(O)c(O)c(O)c12` the inhibition was 3% (EHMT1; cell-free assay; 10 µM).
`O=C(c1ccc(F)cc1)N(Cc1ccccc1)C1CCCCC1` has an inhibition of 33% (OPRK1; ligand displacement; 10 µM).
`[H]/N=C(\N)N1CCC[C@H]1c1nc(-c2ccc(OCC=CCCCC)c(C(F)(F)F)c2)no1` has an inhibition of 23% (SPHK1; enzyme activity, inhibitor, radiometric; 1 µM).
With `O=C(Nc1ccc(S(=O)(=O)N2CCC(Cl)CC2)cc1)c1ccc([N+](=O)[O-])o1` the inhibition was 38% (SIGMAR1; ligand displacement, radioligand; 10 µM).
`COc1cc(NC(C)=O)c(Cl)cc1C(=O)Nc1nccs1` has an inhibition of 11.8% (CNR1; cell-free assay; 10 µM).
`COc1cccc2nc(-c3ccc(C(=O)N4CCN(C(=O)C5CC5)CC4)cc3F)[nH]c(=O)c12` gave an inhibition of 56% (PARP1; enzyme activity, inhibitor, ELISA; 10 µM).
With `CC(C)CCn1c(SCC(=O)Nc2ccccc2C(F)(F)F)nc2nccnc2c1=O` the inhibition was 23% (PIK3C2B; enzyme activity, inhibitor; 10 µM).
The inhibition of `[H]/N=C(\N)N1CCC[C@H]1c1nc(-c2ccc(OCC=Cc3ccccc3C(F)(F)F)c(C(F)(F)F)c2)no1` is reported as 0% (SPHK1; enzyme activity, inhibitor, radiometric; 1 µM).
`COC(=O)[C@@H]1Cc2c([nH]c3ccccc23)[C@@H](c2cccnc2)N1` has an inhibition of 41% (PDE5A; enzyme activity, inhibitor, FP; 50 µM).
With `O=C(O)CCCCCCCCCCCC[C@@H]1C=CCC1` the inhibition was -11% (EHMT1; cell-free assay; 10 µM).
With `CN(C)C1CCN(CC#Cc2nn(C3CCCC3)c3nc(NCc4ccccc4)ncc23)C1` (stereo not drawn) the inhibition was 4% (Cytoplasmic tyrosine-protein kinase BMX (BMX, Homo sapiens, UniProt P51813); enzyme activity, inhibitor, FRET; 1 µM).
`COC(=O)[C@@H]1Cc2c([nH]c3ccccc23)[C@H](c2ccc(OC)c(OC)c2)N1` has an inhibition of 8% (PDE5A; enzyme activity, inhibitor, FP; 50 µM).
The inhibition of `CCCCc1ccc(CCc2ccc(-c3noc([C@@H]4CCCN4C(=N)N)n3)cc2C(F)(F)F)cc1` is reported as 6% (SPHK1; enzyme activity, inhibitor, radiometric; 1 µM).
The inhibition of `N#Cc1cc(Cn2c(N3CCCC3)nc3ccccc32)ccc1F` is reported as -11.7% (OPRK1; ligand displacement; 10 µM).
`Oc1ccc(CCNc2ccc3oc(-c4ccco4)nc3c2)cc1` gave an inhibition of 15% (ADORA2A; ligand displacement, radioligand; 10 µM, cell membranes).
`Nc1ccc(-c2ccncc2)cc1NC(=O)N1CCCC1` gave an inhibition of 15% (CNR1; ligand displacement, radioligand; 10 µM).
`COc1ccc(-c2nc3cc(CCN4CCN(c5ccccc5)CC4)ccc3o2)cc1OC` has an inhibition of 5% (ADORA2A; ligand displacement, radioligand; 10 µM, cell membranes).
`COc1ccc([C@@H]2c3[nH]c4ccccc4c3C[C@H]3C(=O)N(C(C)(C)C)C(=O)N23)cc1OC` gave an inhibition of 79% (PDE5A; enzyme activity, inhibitor, FP; 50 µM).
With `CCCc1ccc(CCc2ccc(-c3noc([C@@H]4CCCN4C(=N)N)n3)cc2C(F)(F)F)cc1` the inhibition was 6% (SPHK1; enzyme activity, inhibitor, radiometric; 1 µM).
The inhibition of `CN1CC(Oc2cnc(C#N)cc2-c2ccn3nc(NC(=O)C4CC4)cc3c2)C1` is reported as -7% (Testis-specific serine/threonine-protein kinase 4 (TSSK4, Homo sapiens, UniProt Q6SA08); enzyme activity, inhibitor; 1 µM).
For `CCN1C(=O)[C@H]2Cc3c([nH]c4ccccc34)[C@@H](c3ccc(OC)c(OC)c3)N2C1=O`, the inhibition was 78% (PDE5A; enzyme activity, inhibitor, FP; 50 µM).
`O=C(O)c1cc(O)c2c(c1)[C@H]([C@H]1c3cc(C(=O)O)cc(O)c3C(=O)c3c(O[C@@H]4O[C@H](CO)[C@@H](O)[C@H](O)[C@H]4O)cccc31)c1cccc(O[C@@H]3O[C@H](CO)[C@@H](O)[C@H](O)[C@H]3O)c1C2=O` has an inhibition of 16% (EHMT1; cell-free assay; 10 µM).
`COc1cc2c(cc1OC)-c1nnnn1CCC2` has an inhibition of 60% (PARP1; enzyme activity, inhibitor; 10 µM).
With `CSCCC(NC=O)C(=O)NC(C)C(=O)O` (stereo not drawn) the inhibition was 0% (EHMT1; cell-free assay; 10 µM).
The inhibition of `CCN(Cc1ccccc1C(F)(F)F)C(=O)C1CCN(S(=O)(=O)c2ccc3[nH]ncc3c2)CC1` is reported as 5% (OPRK1; ligand displacement, radioligand; 10 µM).
With `O=C1CCCc2ccc(F)cc2N1` the inhibition was 0% (PARP1; enzyme activity, inhibitor; 10 µM).
With `Cc1cnc(C(=O)NCCNC(=O)Cn2[nH]c(=O)c3ccccc3c2=O)cn1` the inhibition was ~50% (PARP1; enzyme activity, inhibitor; 0.5 µM).
The inhibition of `O=C1c2c(O)cccc2Cc2cccc(O)c21` is reported as 10% (EHMT1; cell-free assay; 10 µM).
For `O=c1[nH]c(-c2c[nH]c3ncccc23)nc2ccccc12`, the inhibition was 28% (PARP1; enzyme activity, inhibitor, ELISA; 10 µM).
With `CCCCC=CCOc1ccc(-c2noc([C@@H]3CCCN3C(=N)N)n2)cc1C(F)(F)F` the inhibition was 18% (SPHK1; enzyme activity, inhibitor, radiometric; 1 µM).
For `Oc1cccc(Nc2nc(-c3ccc(F)cc3F)cs2)c1`, the inhibition was -11.2% (Endothelin-1 receptor (EDNRA, Homo sapiens, UniProt P25101); cell-free assay; 10 µM).
For `CS(=O)(=O)Nc1cccc(-c2csc(NC(=O)CSc3nc4nccnc4c(=O)n3CCc3ccccc3)n2)c1`, the inhibition was 19% (PIK3C2B; enzyme activity, inhibitor; 10 µM).
`COc1ccc(CCc2ccc(-c3noc([C@@H]4CCCN4C(=N)N)n3)cc2C(F)(F)F)cc1` has an inhibition of 0% (SPHK1; enzyme activity, inhibitor, radiometric; 1 µM).
With `O=C(c1ccc(Cl)cc1)N(Cc1ccccc1)C1CCCCC1` the inhibition was 11.1% (CNR1; cell-free assay; 10 µM).
`CCN1C(=O)[C@@H]2Cc3c([nH]c4ccccc34)[C@H](c3cccnc3)N2C1=O` has an inhibition of 24% (PDE5A; enzyme activity, inhibitor, FP; 50 µM).
With `O=c1c(-c2cc(O)c(O)c(O)c2)coc2cc(O)c(O)c(O)c12` the inhibition was 0% (EHMT1; cell-free assay; 10 µM).
For `Ic1cccc2cnccc12`, the inhibition was 21% (SIGMAR1; ligand displacement, radioligand; 10 µM).
With `CCN(c1cc(C#CCN2CCOCC2)cc(C(=O)NCc2c(C)cc(C)[nH]c2=O)c1C)[C@H]1CC[C@H](N(C)CCOC)CC1` the inhibition was 9% (EHMT1; enzyme activity, inhibitor; 1 µM).
`Cn1cncc1C1=CN(c2ncnc3[nH]cnc23)CCS1` gave an inhibition of 85% (Interleukin-1 receptor-associated kinase-like 2 (IRAK2, Homo sapiens, UniProt O43187); enzyme activity, inhibitor, radiometric; 2 µM).
The inhibition of `CC(C)(C)N1C(=O)[C@H]2Cc3c([nH]c4ccccc34)[C@@H](c3cccnc3)N2C1=O` is reported as 90% (PDE5A; enzyme activity, inhibitor, FP; 50 µM).
For `c1coc(-c2nc3cc(CN4CCNCC4)ccc3o2)c1`, the inhibition was 15% (ADORA2A; ligand displacement, radioligand; 10 µM, cell membranes).
With `CCN(CC)c1ccc(C2Nc3ccc(C(=O)c4ccccc4)cc3NC3=C2C(=O)CC(C)(C)C3)cc1` (stereo not drawn) the inhibition was 12% (Histamine H4 receptor (HRH4, Homo sapiens, UniProt Q9H3N8); ligand displacement, radioligand; 10 µM).
`CCN1CCN(Cc2ccc(NC(=O)c3ccc(C)c(/C=C/c4cnc5[nH]ccc5c4OC)c3)cc2C(F)(F)F)CC1` has an inhibition of -23.9% (Serine/threonine-protein kinase A-Raf (ARAF, Homo sapiens, UniProt P10398); target engagement in cells, inhibitor, chemoproteomics; A-375; 5 µM).
`COc1ccc(-n2nc(OCCCN3CCCCC3)ccc2=O)cc1` has an inhibition of 32.1% (Sodium channel protein type 9 subunit alpha (SCN9A, Homo sapiens, UniProt Q15858); ligand displacement; 1 µM).
For `COC(=O)[C@H]1Cc2c([nH]c3ccccc23)[C@@H](c2ccc(OC)c(OC)c2)N1C(=O)CCl`, the inhibition was 70% (PDE5A; enzyme activity, inhibitor, FP; 50 µM).
